26 compounds from ChEMBL document CHEMBL4619783, “Identification and Optimization of a Series of 8-Hydroxy Naphthyridines with Potent In Vitro Antileishmanial Activity: Initial SAR and Assessment of In Vivo Activity” (J Med Chem, 2020) can be followed below.

Converted amounts (≈) assume the structure as drawn.

The subject of data set [1] is Leishmania donovani. Description: Antileishmanial activity against Leishmania donovani amastigotes infected in human THP1 cells incubated for 96 hrs. Type of data set: functional, organism-based. Particulars: THP-1, 96 h. In a few lines:
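THP-1 cells were infected with L. donovani amastigotes and exposed to compound for 96 h rather than the earlier 72 h. Values are from at least three or four independent replicates.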

A short description of data set [2]: Toxicity in human THP1 cells assessed as reduction in cell viability. The class given is cell-based. The settings on record: THP-1 cells.
Data set [3] is described as follows: Intrinsic clearance in mouse liver microsomes. The class given is ADME, Microsome. In general terms: Liver microsomes are vesicles of endoplasmic reticulum, rich in cytochrome P450 enzymes.
Data set [4] in a line: Kinetic aqueous solubility of the compound. Type of data set: physicochemical. The settings on record: buffer; for solubility kinetic: read-out: Kinetic_solubility.
Data set [5] is described as follows: Distribution coefficient, logD of the compound at pH 7.4 by chromatography. The class given is physicochemical. Particulars: octanol/water.
The nature of data set [6]: Drug metabolism in Balb/C mouse assessed as glucuronide adduct formation at 50 mg/kg, ip BID by UPLC Q-TOF analysis. Type of data set: ADME, organism-based. Particulars: in vivo. In a few lines: (§1)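 Balb/C mice received 50 mg/kg ip. Blood/water (1:2) was sampled at set time points, mixed with acetonitrile and centrifuged 5 min at 7000 rpm. Metabolites and parent compound were then analysed. Data are from two runs.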

Data set [7] in a line: Drug metabolism in Balb/C mouse assessed as hydroxylation formation at 50 mg/kg, ip BID by UPLC Q-TOF analysis. Type of data set: ADME, organism-based. The settings on record: in vivo. In a few lines:
as §1

Data set [8] in a line: Stability in Balb/C mouse assessed as parent compound level at 50 mg/kg, ip BID after 8 hrs by UPLC Q-TOF analysis. Type of data set: ADME, organism-based. Particulars: in vivo. The gist of the method: as §1
Data set [9] is described as follows: Selectivity index, ratio of EC50 for toxicity in human THP1 cells assessed as reduction in cell viability to EC50 for antileishmanial activity against Leishmania donovani amastigotes infected in human THP1 cells incubated for 96 hrs. Type of data set: cell-based. Particulars: THP-1 cells, read-out: Ratio EC50.
In data set [10] the test system is Leishmania donovani. Description: Antileishmanial activity against Leishmania donovani infected in mouse assessed as reduction in parasite levels at 30 mg/kg, po qd. Further details: scale not given: the % may be the effect or the level left.

Turning to `O=C(NCc1ccc(Cl)cc1)c1ccc2cccnc2c1O`, the EC50 with Leishmania donovani [1] was 15.8 µM; in data set [2], 6.31 µM. Moreover, the CLH in [3] was 19 mL/min/g. In data set [4], this compound registered a Kinetic_solubility of 219 µM. The compound further came in with a logD in data set [5] of 4.8.

`O=C(NCc1ccc(Cl)cc1)c1ncc2cccnc2c1O`: the EC50 in [2] is greater than 50.1 µM. For the same compound, the CLH in data set [3] is 10 mL/min/g. In [4], this compound showed a Kinetic_solubility greater than 250 µM.

On to `Cc1n[nH]c(-c2nc(N3CCCCS3(=O)=O)c3cccnc3c2O)n1`, for which the EC50 (in the data set on Leishmania donovani [1]; in data set [2]) was greater than 50.1 µM each time. The compound also yielded a CLH in data set [3] of 0.6 mL/min/g. Besides, the solubility kinetic in data set [4] was determined as 250 µM (≈ 90.1 µg/mL). Further, in [5], the chromatographic logD is 1.5.

Turning to `COc1ccc(CNC(=O)c2nn(C)c3cccnc3c2=O)cc1`, the EC50 (with Leishmania donovani [1]; in [2]) was greater than 50.1 µM throughout. Besides, the CLH in [3] came to 0.7 mL/min/g. Moreover, the Kinetic_solubility in [4] is greater than 250 µM. The compound further came in with a logD in data set [5] of 1.9.

For the compound `Cc1n[nH]c(-c2cc3ncccc3c(-c3ccccc3)n2)n1`, the EC50 (in the data set on Leishmania donovani [1]; in data set [2]) was greater than 50.1 µM throughout. For the same compound, the Kinetic_solubility in data set [4] was greater than 250 µM.

As to `O=C(NCc1ccc(Cl)cc1)c1ncc2ccccc2c1O`, the EC50 (in the data set on Leishmania donovani [1]; in data set [2]) was greater than 50.1 µM each time. In data set [3], this compound had a CLH of 28 mL/min/g. This compound also showed a Kinetic_solubility in data set [4] of 39 µM. In [5], this compound gave a logD of 7.6.

Turning to `CNC(=O)c1nc(-c2ccccc2OC)c2cccnc2c1O`, the EC50 in the data set with Leishmania donovani [1] is 10 µM; in data set [2], 39.8 µM. In data set [3], this compound came in with a CLH of 0.9 mL/min/g. The same compound displayed a Kinetic_solubility in data set [4] of 219 µM. In [5], this compound displayed a logD of 4.2. In addition, the Drug metabolism result in data set [6] is recorded as “Metabolite_Notdetected”; in data set [7] it was “Metabolite_Detected”. Besides, in [8], the Stability result was “Stable”.

As to `Cc1n[nH]c(-c2nc(-c3ccccc3C(F)(F)F)c3cccnc3c2O)n1`, the EC50 in the data set on Leishmania donovani [1] is 0.1 µM; in [2], greater than 50.1 µM. In addition, the CLH in [3] amounted to 1.4 mL/min/g. In addition, the solubility kinetic in [4] was greater than 250 µM. The same compound had a chromatographic logD in data set [5] of 4.3.

Take `C[C@@H](NC(=O)c1cn(C)c2cccnc2c1=O)c1ccc(F)cc1`: the EC50 (in the data set on Leishmania donovani [1]; in data set [2]) was greater than 50.1 µM throughout. Also, in [3], the CLH is 0.7 mL/min/g. Also, the solubility kinetic in [4] is greater than 250 µM.

With `COc1ccccc1-c1nc(C(=O)NCC2CC2)c(O)c2ncccc12`, the EC50 with Leishmania donovani [1] was 2 µM; in data set [2] it was greater than 50.1 µM. Besides, in data set [3], the CLH worked out at 8 mL/min/g. Further, the solubility kinetic in data set [4] was greater than 250 µM.

Take `COc1ccccc1-c1nc(C(=O)N[C@H](C)c2ccc(F)cc2)c(O)c(=O)n1C`: the EC50 (in the data set with Leishmania donovani [1]; in data set [2]) was greater than 50.1 µM each time. Also, the CLH in data set [3] is less than 0.5 mL/min/g. The same compound showed a Kinetic_solubility in [4] of 173 µM. The compound further showed a logD in data set [5] of 5.5.

`O=C1CCCN1Cc1n[nH]c(-c2ncc3cccnc3c2O)n1`: the 50% effective concentration (EC50) (in the data set with Leishmania donovani [1]; in data set [2]) was greater than 50.1 µM each time. Besides, the CLH in data set [3] was less than 0.5 mL/min/g. Also, in [4], the Kinetic_solubility was greater than 250 µM.

For the compound `O=C(NCc1ccc(Cl)cc1)c1nc(N2CCOCC2)c2cccnc2c1O`, the EC50 (with Leishmania donovani [1]; in [2]) was greater than 50.1 µM in each case. In data set [3], this compound gave a CLH of 24 mL/min/g. In addition, the solubility kinetic in data set [4] came to 219 µM (≈ 87.3 µg/mL).

As for `O=C(NCC1CC1)c1ncc2cccnc2c1O`, the 50% effective concentration (EC50) is 1.26 µM with Leishmania donovani [1] and greater than 50.1 µM in data set [2]. In data set [3], the CLH turned out to be 13 mL/min/g. This compound also yielded a chromatographic logD in data set [5] of 3.3.

Turning to `COc1ccccc1-c1nc(-c2nnc(C)o2)c(O)c2ncccc12`, the EC50 (with Leishmania donovani [1]; in [2]) was greater than 50.1 µM in each case. The compound further gave a CLH in [3] of less than 0.5 mL/min/g. Moreover, in [4], the Kinetic_solubility is greater than 250 µM. Besides, in [5], the logD was found to be 3.8.

Take `Cc1n[nH]c(-c2nc(N(C)C)c3cccnc3c2O)n1`: the values for the concentration for a half-maximal effect (EC50) (in the data set with Leishmania donovani [1]; in data set [2]) were 15.8 µM and greater than 50.1 µM, respectively. Further, the CLH in data set [3] was 14 mL/min/g. Further, the solubility kinetic in data set [4] was greater than 250 µM. The same compound yielded a chromatographic logD in data set [5] of -0.6.

As to `COc1ccccc1-c1nc(-c2nc(C)n[nH]2)c(OC)c2ncccc12`, the values for the EC50 (in the data set with Leishmania donovani [1]; in data set [2]) were 2.51 µM and greater than 50.1 µM, respectively. The CLH in [3] was 2 mL/min/g. This compound also gave a Kinetic_solubility in data set [4] greater than 250 µM. Further, the logD in [5] is given as 5.7.

For the compound `COc1ccc(CNC(=O)c2ncc3cccnc3c2O)cc1`, the EC50 in the data set with Leishmania donovani [1] is 0.501 µM; in data set [2] it was greater than 50.1 µM. This compound returned a CLH in [3] of 2.6 mL/min/g. The Kinetic_solubility in data set [4] was greater than 250 µM. The compound also came in with a logD in data set [5] of 4.2.

Turning to `Oc1c(-c2nc(CN3CCOCC3)n[nH]2)ncc2cccnc12`, the EC50 in data set [2] is greater than 50.1 µM. This compound came in with a CLH in data set [3] of 0.8 mL/min/g. In data set [4], this compound yielded a Kinetic_solubility of 219 µM. Moreover, the logD in data set [5] amounted to 0.5.

With `Oc1c(-c2nc(C(O)c3ccccc3)n[nH]2)ncc2cccnc12` (configuration not stated), the EC50 with Leishmania donovani [1] is 5.01 µM; in [2], greater than 50.1 µM. In data set [3], the CLH was 1.9 mL/min/g. Further, in data set [4], the Kinetic_solubility is greater than 250 µM.

Take `Cc1n[nH]c(-c2ncc3cccnc3c2O)n1`: the EC50 (in the data set on Leishmania donovani [1]; in data set [2]) was greater than 50.1 µM each time. In data set [3], this compound returned a CLH of 3.3 mL/min/g. The compound also showed a Kinetic_solubility in data set [4] greater than 250 µM. For the same compound, the logD in data set [5] is 0.73.

Consider `Oc1c(-c2nnc(Cc3ccc(F)cc3)[nH]2)ncc2cccnc12`, for which the EC50 in the data set with Leishmania donovani [1] was 2.51 µM; in data set [2], 39.8 µM.

`Oc1c(-c2nnc(Cc3ccc(Cl)cc3)[nH]2)ncc2cccnc12`: the EC50 in data set [2] was 31.6 µM. This compound also had a CLH in data set [3] of 18 mL/min/g. For the same compound, the Kinetic_solubility in [4] was found to be 219 µM. The logD in data set [5] came out at 4.1. Moreover, the selectivity ratio at 96 h in [9] was 100.

Take `C[C@@H]1[C@H](O)[C@@H](C)/C=C/C=C/C=C/C=C/C=C/C=C/C=C/[C@H](O[C@@H]2O[C@H](C)[C@@H](O)[C@H](N)[C@@H]2O)C[C@@H]2O[C@](O)(C[C@@H](O)C[C@@H](O)[C@H](O)CC[C@@H](O)C[C@@H](O)CC(=O)O[C@H]1C)C[C@H](O)[C@H]2C(=O)O` [AMPHOTERICIN B]: the EC50 in the data set on Leishmania donovani [1] was 0.2 µM; in data set [2], greater than 1 µM.

Turning to `CCCCCCCCCCCCCCCCOP(=O)([O-])OCC[N+](C)(C)C` [MILTEFOSINE], the EC50 in the data set on Leishmania donovani [1] was 3.98 µM; in [2], greater than 50.1 µM. Moreover, in the data set with Leishmania donovani [10], the Activity was greater than 99%.

Consider `Cc1nnc(C(=O)NC(C)(C)c2nc(C(=O)NCc3ccc(F)cc3)c(O)c(=O)n2C)o1` [RALTEGRAVIR], for which the EC50 (with Leishmania donovani [1]; in [2]) was greater than 50.1 µM throughout. In data set [4], this compound yielded a Kinetic_solubility greater than 250 µM.

By EC50 is commonly meant the concentration needed to bring the measured effect to its halfway point. Usually logD stands for lipophilicity at a set pH, counting ionised and neutral species. For orientation: chromatographic logD means lipophilicity estimated from chromatographic retention.
